In brackets after ≈: the same amount, converted by molar mass. Activity calls are given as the source filed them. The rule behind the calls is not given here.
How the values were obtained:
[1] = system: Staphylococcus aureus; test: Antibacterial activity against healthcare-associated methicillin-resistant/vancomycin-intermediate Staphylococcus aureus Mu50 infected in BALB/c mouse assessed as decrease in liver CFU levels at 7 mg/kg, ip administered twice in 24 hrs interval measured after 5 days; type: functional, organism-based
Method in brief: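 Female BALB/c mice, 6−8 weeks old, were anesthetized with pentobarbital and infected retro-orbitally with ~3.8 × 10^8 CFU of exponential-phase Mu50, 12 per group. Treatment started 1 h post-infection: 7 mg/kg ip in sterile water, two doses 24 h apart. At day 5 mice were euthanized and liver homogenates plated on TSA for CFU counts. Groups were compared by two-tailed Mann−Whitney test.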

[2] = system: HK-2; test: Cytotoxicity against human HK2 cells assessed as decrease in cell viability at 10 to 100 uM after 72 hrs by CCK8 assay; type: cell-based; conditions: hk-2, 72 h
Method in brief: (§1)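 HK-2 and HL-7702 cells were seeded at ~5000 cells/well, incubated overnight, then exposed to compound at final 10, 50 and 100 μM for 72 h. CCK-8 was added for 1.5 h at 37 °C and OD450 read. Viability was OD treated / OD untreated × 100, with triplicates.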

[3] = system: Enterococcus faecium; test: Antibacterial activity against glycopeptide-resistant Enterococcus faecium Efm-HS-0847 vanM after 24 hrs by broth microdilution method; type: functional; conditions: Efm-HS-0847, 24 h
Method in brief: (§2)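 Broth microdilution in cation-adjusted Mueller-Hinton II broth. DMSO stocks were diluted in broth and twofold serially from 128 to 0.0625 μg/mL or lower. Each well was inoculated with ~10^5 CFU of exponential-phase bacteria and incubated at 37 °C for 24 h. MIC was the lowest concentration giving complete growth inhibition, read per CLSI. Growth controls contained broth plus DMSO.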

[4] = system: Staphylococcus aureus; test: Antibacterial activity against methicillin-resistant Staphylococcus aureus USA300 LAC infected in BALB/c mouse assessed as mouse survival rate at 7 mg/kg, ip administered as single dose measured after 10 days relative to control; type: functional
Method in brief: (§3)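 Female BALB/c mice, 6−8 weeks old, were anesthetized with pentobarbital and infected retro-orbitally with ~2.35 × 10^8 CFU of exponential-phase USA300 LAC, 15 per group. A single 7 mg/kg ip dose was given 1 h after infection. Deaths were recorded daily to build survival curves.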

[5] = system: Staphylococcus aureus; test: Antibacterial activity against vancomycin/methicillin-susceptible Staphylococcus aureus Newman […] after 24 hrs by broth microdilution method; type: functional
Method in brief: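 Broth microdilution in cation-adjusted Mueller-Hinton II broth. […] Each well received ~10^5 CFU of exponential-phase bacteria and was incubated at 37 °C for 24 h. MIC was taken as the lowest concentration giving complete growth inhibition, interpreted per CLSI.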

[6] = system: Enterococcus faecium; test: Antibacterial activity against glycopeptide-resistant Enterococcus faecium Efm-HS-08257 vanM after 24 hrs by broth microdilution method; type: functional; conditions: Efm-HS-08257, 24 h; method in brief: as §2
[7] = Clearance in CD1 mouse at 5 mg/kg, iv; type: ADME, organism-based; conditions: in vivo
Method in brief: (§4)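 Fasted male CD-1 mice (18−22 g), 5 mg/kg single dose into the tail vein, 6 per group. Blood sampled at 0.25, 0.75, 2, 4, 8 and 24 h and analysed by UPLC-MS/MS. T1/2, AUClast, AUCINF_obs, CL_obs, MRTINF_obs and VSS_obs were calculated for each animal from its time−concentration curve.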

[8] = system: Enterococcus faecium; test: Antibacterial activity against glycopeptide-resistant Enterococcus faecium Efm-HS-06188 vanA after 24 hrs by broth microdilution method; type: functional; conditions: Efm-HS-06188, 24 h; method in brief: as §2
[9] = system: Enterococcus faecium; test: Antibacterial activity against glycopeptide-resistant Enterococcus faecium Efm-HS-0649 vanA after 24 hrs by broth microdilution method; type: functional; conditions: Efm-HS-0649, 24 h; method in brief: as §2
[10] = system: L02; test: Cytotoxicity against human HL7702 cells assessed as decrease in cell viability at 10 to 100 uM after 72 hrs by CCK8 assay; type: cell-based; conditions: l02, 72 h; method in brief: as §1
[11] = system: Enterococcus faecium; test: Antibacterial activity against glycopeptide-resistant Enterococcus faecium Efm-HS-vb01 vanB after 24 hrs by broth microdilution method; type: functional; conditions: Efm-HS-vb01, 24 h; method in brief: as §2
[12] = system: Staphylococcus aureus; test: Antibacterial activity against healthcare-associated methicillin-resistant/vancomycin-intermediate Staphylococcus aureus Mu50 after 24 hrs by broth microdilution method; type: functional; conditions: Mu50, 24 h; method in brief: as §2
[13] = system: Enterococcus faecium; test: Potency index, ratio of oritavancin MIC90 to test compound MIC90 for glycopeptide-resistant Enterococcus faecium Efm-HS-vb01 vanB; type: functional
[14] = Half life in CD1 mouse at 5 mg/kg, iv; type: ADME, organism-based; conditions: in vivo; method in brief: as §4
[15] = MRT (infinity) in CD1 mouse at 5 mg/kg, iv; type: ADME, organism-based; conditions: in vivo; method in brief: as §4
[16] = AUC (infinity) in CD1 mouse at 5 mg/kg, iv; type: ADME, organism-based; set-up: dose 5 mg/kg, route intravenous, time infinity; conditions: in vivo; method in brief: as §4
[17] = system: Enterococcus faecium; test: Potency index, ratio of telavancin MIC90 to test compound MIC90 for glycopeptide-resistant Enterococcus faecium Efm-HS-vb01 vanB; type: functional
[18] = system: Staphylococcus aureus; test: Potency index, ratio of telavancin MIC90 to test compound MIC90 for vancomycin/methicillin-susceptible Staphylococcus aureus Newman […]; type: functional
[19] = Binding affinity to Ac2Lys-dAla-dAla at 2 mM by 1H-13C HSQC NMR method
Method in brief: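 Constant-time [13C,1H]-HSQC at 600 MHz. The compound (2 mM in D2O, pH 3.1, 25 °C) was recorded alone, then again after adding Ac2Lys-dAla-dAla to a final 10 mM under the same conditions. Spectra were overlaid.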

[20] = system: Blood; test: Drug uptake in CD1 mouse blood at 5 mg/kg, iv; type: ADME, organism-based; conditions: in vivo; method in brief: as §4
[21] = AUClast in CD1 mouse at 5 mg/kg, iv; type: ADME, organism-based; set-up: dose 5 mg/kg, route intravenous, time 0 - last; conditions: in vivo; method in brief: as §4
[22] = Volume of distribution at steady state in CD1 mouse at 5 mg/kg, iv; type: ADME, organism-based; conditions: in vivo, read-out: Vdss
Method in brief: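 Fasted male CD-1 mice (18−22 g), 5 mg/kg single dose into the tail vein, 6 per group. T1/2, AUClast, AUCINF_obs, CL_obs, MRTINF_obs and VSS_obs were calculated for each animal from its time−concentration curve.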

[23] = system: Staphylococcus aureus; test: Antibacterial activity against methicillin-resistant Staphylococcus aureus USA300 LAC infected in BALB/c mouse assessed as increase in mouse survival rate at 7 mg/kg, ip administered as single dose after 10 days relative to control; type: functional, organism-based; method in brief: as §3

Structure (SMILES) | Activity [1] | Activity [2] | MIC [3] [µg/mL] | MIC90 [5] [µg/mL] | MIC [6] [µg/mL] | clearance [7] [mL/min/kg] | MIC [8] [µg/mL] | MIC [9] [µg/mL] | Activity [10] | MIC [11] [µg/mL] | MIC90 [12] [µg/mL] | Ratio [13] | half-life [14] [h] | MRT inf [15] [h] | AUC(0-inf) [16] [ng·h/mL] | Ratio [17] | Ratio [18] | Drug uptake [20] [µg/mL] | AUC(0-t) [21] [ng·h/mL] | Vd [22] [L/kg] | other results
CCCCCCCCCCNCCN[C@@]1(C)C[C@H](O[C@H]2[C@H](Oc3c4cc5cc3Oc3ccc(cc3Cl)[C@@H](O)[C@@H](NC(=O)[C@@H](CC(C)C)NC)C(=O)N[C@@H](CC(N)=O)C(=O)N[C@H]5C(=O)N[C@H]3C(=O)N[C@H](C(=O)N[C@H](C(=O)O)c5cc(O)c(CNCP(=O)(O)O)c(O)c5-c5cc3ccc5O)[C@H](O)c3ccc(c(Cl)c3)O4)O[C@H](CO)[C@@H](O)[C@@H]2O)O[C@@H](C)[C@H]1O [TELAVANCIN] | Active | Non-Toxic | 4 (≈ 2.28 µM) | 0.25 (≈ 0.142 µM) | 0.12 (≈ 0.0684 µM) | 5.1 | 8 (≈ 4.56 µM) | 4 (≈ 2.28 µM) | Toxic | 1 (≈ 0.57 µM) | 1 (≈ 0.57 µM) | – | – | – | – | – | – | – | – | – | Activity [4]: Active
CN[C@H](CC(C)C)C(=O)N[C@H]1C(=O)N[C@@H](CC(N)=O)C(=O)N[C@H]2C(=O)N[C@H]3C(=O)N[C@H](C(=O)N[C@H](C(=O)O)c4cc(O)c(CNCCO[C@@H]5O[C@H](CO)[C@H](O)[C@H](O)[C@H]5O)c(O)c4-c4cc3ccc4O)[C@H](O)c3ccc(c(Cl)c3)Oc3cc2cc(c3O[C@@H]2O[C@H](CO)[C@@H](O)[C@H](O)[C@H]2O[C@H]2C[C@](C)(NCc3ccc(-c4ccc(C(F)(F)F)cc4)cc3)[C@H](O)[C@H](C)O2)Oc2ccc(cc2Cl)[C@H]1O | Active | Non-Toxic | 8 (≈ 4.17 µM) | 0.03 (≈ 0.0156 µM) | 2 (≈ 1.04 µM) | 4.42 | 1 (≈ 0.521 µM) | 2 (≈ 1.04 µM) | Non-Toxic | ≤ 0.06 | 0.25 (≈ 0.13 µM) | 4 | 2.94 | 4.21 | 20000 | 16 | 8 - 16 | > 1 | 16600 | 1.08 | survival at 7 mg/kg ([4]; 240 h): 86.7%; Activity [19]: Active
CN[C@H](CC(C)C)C(=O)N[C@H]1C(=O)N[C@@H](CC(N)=O)C(=O)N[C@H]2C(=O)N[C@H]3C(=O)N[C@H](C(=O)N[C@H](C(=O)O)c4cc(O)c(CN[C@H]5C(O)O[C@H](CO)[C@H](O)[C@@H]5O)c(O)c4-c4cc3ccc4O)[C@H](O)c3ccc(c(Cl)c3)Oc3cc2cc(c3O[C@@H]2O[C@H](CO)[C@@H](O)[C@H](O)[C@H]2O[C@H]2C[C@](C)(NCc3ccc(-c4ccc(C(F)(F)F)cc4)cc3)[C@H](O)[C@H](C)O2)Oc2ccc(cc2Cl)[C@H]1O (some centres not stated) | – | – | 4 (≈ 2.13 µM) | 0.015 (≈ 0.008 µM) | 2 (≈ 1.07 µM) | 3.45 | 1 (≈ 0.533 µM) | 1 (≈ 0.533 µM) | – | ≤ 0.06 | 0.12 (≈ 0.064 µM) | 4 | 3.45 | 4.41 | 24300 | 16 | 8 - 16 | > 1 | 20100 | 0.9 | Activity [23]: Active
